Laboratory results taken from ChEMBL document CHEMBL1135421, “2-(Anilinomethyl)imidazolines as alpha1 adrenergic receptor agonists: the discovery of alpha1a subtype selective 2'-alkylsulfonyl-substituted analogues” (J Med Chem, 2002).
One block for each molecule: values may come before it.

Experiments:
[1] = target: T1, Alpha-2C adrenergic receptor (Homo sapiens) (UniProt P18825); experiment: Efficacy as percentage of the maximal effect observed for nonselective agonist UK-14304 in CHO cells expressing human Alpha-2A adrenergic receptor; assay type: functional, cell-based
T1 sequence (whole entry): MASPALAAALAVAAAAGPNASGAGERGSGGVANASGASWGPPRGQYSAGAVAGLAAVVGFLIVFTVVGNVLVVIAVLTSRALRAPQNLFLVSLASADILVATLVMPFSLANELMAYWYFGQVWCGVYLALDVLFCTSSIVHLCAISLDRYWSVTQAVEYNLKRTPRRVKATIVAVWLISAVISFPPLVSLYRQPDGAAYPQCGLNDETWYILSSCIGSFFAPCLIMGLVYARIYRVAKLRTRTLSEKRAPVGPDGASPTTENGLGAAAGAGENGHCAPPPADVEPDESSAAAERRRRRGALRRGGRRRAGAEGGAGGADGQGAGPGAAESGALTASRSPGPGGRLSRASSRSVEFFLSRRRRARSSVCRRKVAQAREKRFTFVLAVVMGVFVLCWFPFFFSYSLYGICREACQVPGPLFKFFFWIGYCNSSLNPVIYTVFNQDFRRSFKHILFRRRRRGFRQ
Summary of the method: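 Human α2A receptor in CHO cells, cAMP assay. Cells were preincubated with compound or UK14304 for 30 min at 37 °C with IBMX 300 μM. […] Efficacy is relative to the UK14304 maximum.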

[2] = target: T2, Alpha-2A adrenergic receptor (Homo sapiens, UniProt P08913); experiment: Affinity to human aAlpha-2A adrenergic receptor determined by radioligand binding techniques from chinese hamster ovary (CHO) cells; assay type: cell-based
T2 sequence (P08913 whole entry): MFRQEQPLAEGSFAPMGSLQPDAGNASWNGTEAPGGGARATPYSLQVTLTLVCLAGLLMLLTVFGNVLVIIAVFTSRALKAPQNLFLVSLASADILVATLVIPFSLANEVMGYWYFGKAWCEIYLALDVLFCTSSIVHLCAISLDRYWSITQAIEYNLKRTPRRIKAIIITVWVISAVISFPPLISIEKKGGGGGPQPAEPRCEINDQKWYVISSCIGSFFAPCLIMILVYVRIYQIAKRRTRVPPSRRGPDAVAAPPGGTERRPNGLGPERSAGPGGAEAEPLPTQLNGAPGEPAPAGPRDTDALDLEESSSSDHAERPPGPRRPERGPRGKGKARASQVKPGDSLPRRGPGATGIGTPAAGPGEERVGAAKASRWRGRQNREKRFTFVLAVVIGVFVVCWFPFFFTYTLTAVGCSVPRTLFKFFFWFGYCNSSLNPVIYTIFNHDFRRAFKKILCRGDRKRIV

[3] = target: T3, Alpha-1B adrenergic receptor (Homo sapiens) (UniProt P35368); experiment: Agonist potency at Alpha-1B adrenergic receptor assayed in rat-1 fibroblasts expressing human Alpha-1B adrenergic receptor; assay type: functional
T3 sequence (whole entry): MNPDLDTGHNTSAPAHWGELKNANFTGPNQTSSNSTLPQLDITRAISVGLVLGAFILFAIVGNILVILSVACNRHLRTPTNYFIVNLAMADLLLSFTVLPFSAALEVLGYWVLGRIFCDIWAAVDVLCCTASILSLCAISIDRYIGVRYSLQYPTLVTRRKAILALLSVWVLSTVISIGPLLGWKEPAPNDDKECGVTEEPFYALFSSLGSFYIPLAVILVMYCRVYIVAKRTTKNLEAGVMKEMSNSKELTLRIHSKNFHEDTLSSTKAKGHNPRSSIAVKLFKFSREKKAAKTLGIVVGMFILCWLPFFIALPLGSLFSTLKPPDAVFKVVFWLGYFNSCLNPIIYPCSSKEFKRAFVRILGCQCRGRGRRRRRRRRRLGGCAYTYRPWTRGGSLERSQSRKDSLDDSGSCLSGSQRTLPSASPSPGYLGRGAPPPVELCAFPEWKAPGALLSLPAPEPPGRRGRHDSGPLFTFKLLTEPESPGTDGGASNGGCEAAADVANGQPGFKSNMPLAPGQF
Summary of the method: (§1)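 Rat-1 fibroblasts expressing human α1a/α1b/α1d, grown in DMEM with 10% heat-inactivated FBS and 0.6 mg/mL G418, plated 6000 cells/well and cultured 48 h at 37 °C. Loaded 2 h at 37 °C with Calcium Green (4 μM), 0.2% pluronic acid and 2.5 mM probenecid in HEPES buffer pH 7.4. FLIPR read at room temperature: 10 s baseline, then 50 s after compound. 11-point curves as % of 40 μM phenylephrine response, top concentration typically 5 μM.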

[4] = target: T4, Alpha-1B adrenergic receptor (Homo sapiens, UniProt P35368); experiment: Agonist potency at alpha-1b adrenoceptors assayed in rat-1 fibroblasts expressing human Alpha-1B adrenergic receptor; assay type: functional
T4 sequence (P35368 whole entry): T3 sequence (whole entry)
Summary of the method: (§2)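 Human α1a, α1b or α1d receptors expressed in Rat-1 fibroblasts (DMEM, 10% heat-inactivated FBS, 0.6 mg/mL G418). Cells were plated at 6000/well and grown 48 h at 37 °C. They were loaded 2 h at 37 °C with Calcium Green (4 μM), pluronic acid 0.2% and probenecid 2.5 mM in HEPES buffer pH 7.4, then read by FLIPR at room temperature: 10 s baseline, 50 s after compound. 11-point curves were expressed as % of the 40 μM phenylephrine response; top concentration typically 5 μM.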

[5] = target: T4, Alpha-1B adrenergic receptor; experiment: Agonist potency at alpha-1b adrenoceptors assayed in rat-1 fibroblasts expressing human alpha-1b; assay type: functional; summary of the method: as §1
[6] = target: T5, Alpha-1A adrenergic receptor (Homo sapiens) (UniProt P35348); experiment: Efficacy as % of the maximal effect observed for nonselective agonist phenylephrine in rat-1 fibroblasts expressing human alpha1; assay type: functional; summary of the method: as §1
T5 sequence (whole entry): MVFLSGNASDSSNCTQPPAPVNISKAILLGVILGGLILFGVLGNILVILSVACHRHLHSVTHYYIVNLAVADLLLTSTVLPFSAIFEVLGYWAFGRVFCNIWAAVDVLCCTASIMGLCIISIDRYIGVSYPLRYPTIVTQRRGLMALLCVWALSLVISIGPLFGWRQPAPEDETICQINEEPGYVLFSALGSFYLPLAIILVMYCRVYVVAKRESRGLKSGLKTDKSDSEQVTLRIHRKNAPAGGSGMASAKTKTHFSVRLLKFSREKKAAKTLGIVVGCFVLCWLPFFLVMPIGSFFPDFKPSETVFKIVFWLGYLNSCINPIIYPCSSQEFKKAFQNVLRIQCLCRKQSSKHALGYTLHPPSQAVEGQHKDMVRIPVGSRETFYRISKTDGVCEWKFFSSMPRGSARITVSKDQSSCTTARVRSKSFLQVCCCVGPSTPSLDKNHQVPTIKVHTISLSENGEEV

[7] = target: T6, Alpha-1A adrenergic receptor (Homo sapiens, UniProt P35348); experiment: Agonist potency at Alpha-1 adrenergic receptor assayed in rat-1 fibroblasts expressing human Alpha-1 adrenergic receptor; assay type: functional; summary of the method: as §2
T6 sequence (P35348 whole entry): T5 sequence (whole entry)

Structure (SMILES): CC(C)S(=O)(=O)c1ccccc1NCC1=NCCN1
Max [1]: 14%

Ki [2]: > 7940 nM
pEC5 [3]: < 4
Structure (SMILES): CCCS(=O)(=O)c1ccccc1NCC1=NCCN1

Structure (SMILES): CS(=O)(=O)c1cc(Cl)ccc1NCC1=NCCN1
EC50 [4]: > 100000 nM

EC50 [5]: 2.19 nM
Structure (SMILES): CSc1ccccc1NCC1=NCCN1

Structure (SMILES): CS(=O)(=O)c1c(F)cccc1NCC1=NCCN1
Max [6]: 93%

Structure (SMILES): CS(=O)(=O)c1cc(F)ccc1NCC1=NCCN1
EC50 [7]: 437 nM
